Rows were chosen to be rich in hits. Some 2.7% of all compounds tested hit in one or more screens of this group.
PfM18AAP inh – PfM18AAP enzyme inhibition; recombinant PfM18AAP, H-Glu-NHMec fluorogenic cleavage; inhibition, % at 7.35 µM; 290,000 compounds, 1.2% hits; AID 1822;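 active = inhibition above the campaign mean inhibition over all tested compounds plus 3 SD, cut at about 28% in these data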;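 also: 0% = plate median of test compound wells and 100% = 2 mM ZnCl2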
VIM-2 inhibitor – blocks Pseudomonas aeruginosa VIM-2 metallo-beta-lactamase; purified VIM-2, nitrocefin hydrolysis, epi-absorbance fluorescence; inhibition, % at 5.6 µM; 290,000 compounds, 0.89% hits;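 active = inhibition above the mean of all tested compounds plus 3 SD, cutoff set per screening run, cut at about 7.5% in these data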;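 also: red hydrolysis product quenches plate fluorescence so inhibitors raise well fluorescence; 0% = enzyme with DMSO and 100% = DMSO without enzyme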
IMP-1 inh-1 – blocks Pseudomonas aeruginosa IMP-1 metallo-beta-lactamase; 290,000 compounds, 0.45% hits; inhibition, % at 5.6 µM; AID 1556; purified IMP-1, nitrocefin hydrolysis, epi-absorbance fluorescence;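 active = inhibition above the mean plus 3 SD of all compounds in the same screening run, cut at about 4.5% in these data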;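 also: 0% = IMP-1 with DMSO and 100% = DMSO wells lacking enzyme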
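Test system: recombinant IMP-1 enzyme, purified / Medium: HEPES buffer pH 7.1 with ZnSO4 and Brij 35 / Doses: single dose, 5.6 µM / Times: 25 °C, 15 min preincubation, 25 min reaction / Detection: Epi-absorbance via hydrolysed-nitrocefin quenching of white-plate fluorescence, 480/530 nm, EDTA stop / Evaluation: percent inhibition from optical density relative to buffer-blank wells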
CTSL1 counter – counter-screen for PFM18AAP inhibitors: inhibitors of F. hepatica cathepsin L1 | recombinant F. hepatica cathepsin L1, Z-Leu-Arg-MCA fluorescence | inhibition, % at 5.96 µM | 300,000 compounds, 0.49% hits;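 active = inhibition above the mean of all tested compounds plus 3 SD, set per screening campaign, cut at about 17% in these data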;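 also: 0% = plate median of test compound wells and 100% = 1 µM Z-Phe-Ala-diazomethylketone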
IMP-1 inh-2 – IMP-1 inhibition, counter-screen for VIM-2 inhibitors | AID 1856 | inhibition, % at 5.6 µM | shares compounds with VIM-2 inhibitor | 1,300 tested, under 10 active | purified IMP-1, nitrocefin hydrolysis, epi-absorbance fluorescence; call rule not given here;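 also: 0% = enzyme with vehicle and 100% = vehicle without enzyme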
VIM-2 FRET ctr – VIM-2 FRET inhibition, artifact counter-screen; 1,300 compounds, 23% hits; inhibition, % at 5.6 µM; shares compounds with VIM-2 inhibitor; purified VIM-2, CCF2 FRET substrate hydrolysis;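 active = inhibition above the mean of all tested compounds plus 3 SD, cut at about 19% in these data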;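 also: 0% = VIM-2 plus DMSO and 100% = no enzyme wells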
TEM-1 inh – blocks E. coli TEM-1 beta-lactamase in VIM-2 selectivity screen | 1,300 compounds, 3% hits | inhibition, % at 5.6 µM | AID 1866 | shares compounds with VIM-2 inhibitor | Purified TEM-1, nitrocefin hydrolysis, epi-absorbance fluorescence;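 active = inhibition above that campaign's mean inhibition plus 3 SD, cut at about 0.46% in these data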;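 also: 0% = TEM-1 with DMSO and 100% = TEM-1 with 100 µM potassium clavulanate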
Target sequence (P62593 whole entry, looked up): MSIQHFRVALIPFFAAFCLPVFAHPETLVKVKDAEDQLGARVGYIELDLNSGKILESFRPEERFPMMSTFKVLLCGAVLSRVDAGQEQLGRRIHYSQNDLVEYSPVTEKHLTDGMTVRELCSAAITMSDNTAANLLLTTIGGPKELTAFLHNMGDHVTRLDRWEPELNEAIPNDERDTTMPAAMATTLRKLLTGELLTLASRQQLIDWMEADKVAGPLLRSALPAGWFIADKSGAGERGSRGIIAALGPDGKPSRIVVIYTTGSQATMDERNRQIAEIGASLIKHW
VIM-2 confirm 2 – confirmation of P. aeruginosa VIM-2 metallo-beta-lactamase inhibitors | AID 2187 | purified VIM-2, nitrocefin hydrolysis, epi-absorbance | shares compounds with VIM-2 inhibitor | inhibition, % at 5.6 µM | 1,300 compounds, 96% hits;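 active = inhibition of the VIM-2 beta-lactamase enzyme above about 11% from the earlier first-round screen, limit read from the data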;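 also: 0% = VIM-2 with DMSO and 100% = buffer wells without enzyme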
The depositor's hits bear a star.

Results for CCOc1ccc(NC(=O)C2CCN(S(=O)(=O)c3ccc4c(c3)NC(=O)C(C)S4)CC2)cc1 (configuration not stated) ?
PfM18AAP inh: 0; VIM-2 inhibitor: -7; IMP-1 inh-1: -2; CTSL1 counter: 0

How did Cc1sc2ncnc(NCCCn3ccnc3)c2c1C do in these assays?
PfM18AAP inh: 3; VIM-2 inhibitor: 21*; IMP-1 inh-1: -3; CTSL1 counter: 2; IMP-1 inh-2: -4; VIM-2 FRET ctr: -4; TEM-1 inh: -7; VIM-2 confirm 2: 34*

Results for COc1cccc(/C=C2\SC(=S)N(C(C(=O)O)c3ccccc3)C2=O)c1OC (configuration not stated) ?
PfM18AAP inh: 17; VIM-2 inhibitor: 32*; IMP-1 inh-1: 1; CTSL1 counter: 1; IMP-1 inh-2: -2; VIM-2 FRET ctr: 26*; TEM-1 inh: -6; VIM-2 confirm 2: 18*

How did Cc1ccc(/C=C/c2ccc(=O)n(Cc3ccccc3Cl)n2)cc1 do in these assays?
PfM18AAP inh: 0; VIM-2 inhibitor: 0; IMP-1 inh-1: -2; CTSL1 counter: 2

What do the screens show for `O=c1c2ccccc2cnn1Cc1n[nH]c(=S)n1C1CC2CCC1C2` (configuration not stated)?
PfM18AAP inh: 5; VIM-2 inhibitor: 15*; IMP-1 inh-1: -4; CTSL1 counter: 0; IMP-1 inh-2: -3; VIM-2 FRET ctr: 38*; TEM-1 inh: -6; VIM-2 confirm 2: 21*

How did CCNc1ccc(Br)cc(C(=O)/C=C/c2ccc(Cl)cc2Cl)c1=O do in these assays?
PfM18AAP inh: 21; VIM-2 inhibitor: -3; IMP-1 inh-1: -1; CTSL1 counter: 4

What do the screens show for `O=C(Nc1nnc(-c2ccc3c(c2)OCCO3)o1)C1CCCCC1`?
PfM18AAP inh: 2; VIM-2 inhibitor: -2; IMP-1 inh-1: -2; CTSL1 counter: 1

How did Cc1cc(OCC(=O)Nc2cccnc2)c2c(C)c(C)c(=O)oc2c1 do in these assays?
PfM18AAP inh: -3; VIM-2 inhibitor: 61*; IMP-1 inh-1: 0; CTSL1 counter: 0; IMP-1 inh-2: -2; VIM-2 FRET ctr: -4; TEM-1 inh: -5; VIM-2 confirm 2: 68*

How did CCN(CC)CCCNC(=O)C1CCN(c2ncnc3c2sc2cccc(F)c23)CC1 do in these assays?
PfM18AAP inh: -1; VIM-2 inhibitor: 27*; IMP-1 inh-1: 2; CTSL1 counter: -2; IMP-1 inh-2: -1; VIM-2 FRET ctr: 10; TEM-1 inh: -6; VIM-2 confirm 2: 39*

Results for CC(Oc1ccc2c3c(c(=O)oc2c1)CCCC3)C(=O)NC1CC(C)(C)NC(C)(C)C1 (configuration not stated) ?
PfM18AAP inh: -4; VIM-2 inhibitor: 15*; IMP-1 inh-1: -2; CTSL1 counter: -1; IMP-1 inh-2: -3; VIM-2 FRET ctr: 1; TEM-1 inh: -6; VIM-2 confirm 2: 20*

How did O=C1CCCC/C1=C/Nc1cccc(C(F)(F)F)c1 do in these assays?
PfM18AAP inh: 5; VIM-2 inhibitor: 13*; IMP-1 inh-1: -3; CTSL1 counter: 3; IMP-1 inh-2: -2; VIM-2 FRET ctr: 30*; TEM-1 inh: 1.4*; VIM-2 confirm 2: 25*

How did Clc1cccc(CNCCCSc2ncccn2)c1 do in these assays?
PfM18AAP inh: 2; VIM-2 inhibitor: -1; IMP-1 inh-1: -2; CTSL1 counter: -2

How did CC(Oc1cc2oc(=O)c3c(c2cc1Cl)CCCC3)C(=O)NCCN1CCOCC1 (configuration not stated) do in these assays?
PfM18AAP inh: -5; VIM-2 inhibitor: 13*; IMP-1 inh-1: 1; CTSL1 counter: 1; IMP-1 inh-2: -4; VIM-2 FRET ctr: -3; TEM-1 inh: -5; VIM-2 confirm 2: 15*

How did Cc1cccc(-c2n[nH]c(=S)n2-c2ccccc2)c1[N+](=O)[O-] do in these assays?
PfM18AAP inh: 19; VIM-2 inhibitor: 34*; IMP-1 inh-1: -2; CTSL1 counter: 2; IMP-1 inh-2: -2; VIM-2 FRET ctr: 62*; TEM-1 inh: -7; VIM-2 confirm 2: 44*

Results for CCOC(=O)c1c(-c2ccccc2)oc2ccc(OCC(O)CNCCN(C)C)cc12 (configuration not stated) ?
PfM18AAP inh: -1; VIM-2 inhibitor: 25*; IMP-1 inh-1: 1; CTSL1 counter: -2; IMP-1 inh-2: -3; VIM-2 FRET ctr: 20*; TEM-1 inh: -6; VIM-2 confirm 2: 38*

How did Cc1noc(C)c1C(=O)NNc1ccc(C(C)C)cc1 do in these assays?
PfM18AAP inh: 14; VIM-2 inhibitor: -1; IMP-1 inh-1: -3; CTSL1 counter: 9

Results for CCCCn1c(-c2ccco2)n[nH]c1=S ?
PfM18AAP inh: 19; VIM-2 inhibitor: 42*; IMP-1 inh-1: -4; CTSL1 counter: 1; IMP-1 inh-2: -3; VIM-2 FRET ctr: 72*; TEM-1 inh: -7; VIM-2 confirm 2: 53*

How did CCN(CC)S(=O)(=O)c1cccc(C(=O)NCCc2ccccc2)c1 do in these assays?
PfM18AAP inh: -6; VIM-2 inhibitor: 0; IMP-1 inh-1: 2; CTSL1 counter: 7

What do the screens show for `COc1cccc2cc(-c3cc(=O)oc4ccc(OCC(C)=O)cc34)oc12`?
PfM18AAP inh: -8; VIM-2 inhibitor: 4; IMP-1 inh-1: 1; CTSL1 counter: 8

What do the screens show for `O=P(O)(O)c1ccccc1OCCCCCOc1ccccc1P(=O)(O)O`?
PfM18AAP inh: -13; VIM-2 inhibitor: 62*; IMP-1 inh-1: 1; CTSL1 counter: -4; IMP-1 inh-2: -3; VIM-2 FRET ctr: 76*; TEM-1 inh: -6; VIM-2 confirm 2: 66*

Results for O=C(NCc1ccco1)c1ccc2c(c1)N(Cc1ccccc1)C(=O)CS2=O (configuration not stated) ?
PfM18AAP inh: 26; VIM-2 inhibitor: -3; IMP-1 inh-1: -4; CTSL1 counter: -2

Results for COc1ccc(Nc2nc(N3CCCC3)nc3ccccc23)c(OC)c1 ?
PfM18AAP inh: -2; VIM-2 inhibitor: 31*; IMP-1 inh-1: -1; CTSL1 counter: 3; IMP-1 inh-2: -2; VIM-2 FRET ctr: 1; TEM-1 inh: -6; VIM-2 confirm 2: 43*

How did O=C(O)C1Sc2[nH]c(=O)sc2C2c3cc(Cl)ccc3OC(=O)C12 (configuration not stated) do in these assays?
PfM18AAP inh: 5; VIM-2 inhibitor: 14*; IMP-1 inh-1: -2; CTSL1 counter: 0; IMP-1 inh-2: -1; VIM-2 FRET ctr: 41*; TEM-1 inh: -8; VIM-2 confirm 2: 29*

Results for COc1cc(C(=O)N/N=C/c2coc3ccccc3c2=O)cc(OC)c1OC ?
PfM18AAP inh: 30*; VIM-2 inhibitor: 18*; IMP-1 inh-1: 4; CTSL1 counter: 0; IMP-1 inh-2: 2; VIM-2 FRET ctr: 31*; TEM-1 inh: -5; VIM-2 confirm 2: 19*

Results for Cc1c(OC(C)C(=O)NC2CC(C)(C)NC(C)(C)C2)ccc2c3c(c(=O)oc12)CCC3 (configuration not stated) ?
PfM18AAP inh: 0; VIM-2 inhibitor: 26*; IMP-1 inh-1: 1; CTSL1 counter: -2; IMP-1 inh-2: -2; VIM-2 FRET ctr: -2; TEM-1 inh: -12; VIM-2 confirm 2: 37*

How did O=C(CCCOc1ccccc1)N1CCCCC1 do in these assays?
PfM18AAP inh: -3; VIM-2 inhibitor: -4; IMP-1 inh-1: -3; CTSL1 counter: -3

Screens (PubChem)
